Screens from PubChem BioAssay.
Only some compounds are listed: those with a hit (about 6.4% of all), similar ones and a draw of the others.
Ecoli tolC – growth inhibitors of E. coli BW25113 tolC mutant | AID 573 | OD615 | growth inhibition, % at 10 µM (by protocol) | 65,000 compounds, 2.2% hits;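 active = growth inhibition at or above a cutoff equal to the mean over every tested compound plus 3 SD, cut at about 60% in these data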;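 note: growth measured after 20 h incubation at 37 °C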
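Assay system: tolC-deleted E. coli BW25113. Medium: kanamycin-containing LB broth (50 µg/mL). Dosing: 10 µM final, single dose. Timing: bacterial growth with compound for 20 h at 37 °C. Detection: A615 absorbance measurement. Read-out basis: growth inhibition in percent.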
HUVEC prolif 384 – inhibitors of human endothelial cell proliferation. HUVEC proliferation, CellTiter-Glo luminescence, 72 h; stronger effect = lower value. viability, % at 10 µM (by protocol). 86,000 compounds, 1.1% hits. AID 648;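 active = viability at or below 30%; inactive = viability above 30%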;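 note: 100% = median luminescence of DMSO-only cell control wells on each plate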
Jurkat viability – cytotoxicity toward Jurkat cells. inhibition, % at 4 µM. 56,000 compounds, 1.2% hits. Jurkat E6.1 viability, ATP luminescence, 48 h;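 active = inhibition above the mean inhibition of all tested compounds plus 3 SD, cut at about 28% in these data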
Fibroblast inh – blocks proliferation of human lung fibroblasts. 85,000 compounds, 1.1% hits. LL 47 human lung fibroblast viability, ATP luminescence; stronger effect = lower value. viability, % at 10 µM. AID 719;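 active = viability at or below 50% in the single dose screen; inactive = viability above 50%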;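 note: compound exposure lasted 72 h before the ATP readout; 100% = median luminescence of untreated cell-only wells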
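Material: human LL 47 lung fibroblast cells; quantity: 1,150 cells/well; medium: IMEM plus 15% FBS; doses: 0.1% DMSO in all compound wells; timing: overnight attachment after seeding, then 72 h compound exposure at 37 °C; detection: CellTiter-Glo luminescence; measure: % viability of median cell-only signal; controls: cell-only wells, no compound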
H69AR growth 86K – growth inhibitors of human H69AR lung tumor cells | H69AR lung tumor viability, ATP luminescence, 72 h; stronger effect = lower value | viability, % at 10 µM | 85,000 compounds, 6% hits | AID 598;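 active = viability at or below 40%; inactive = viability above 40%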;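 note: multidrug resistant small cell line overexpressing MRP-1 efflux transporter; 100% = mean luminescence of untreated control wells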
E coli WT exp – blocks growth of wild type E. coli BW25113. OD600 absorbance. 98,000 compounds, 0.15% hits. AID 710. growth inhibition, % at 100 µM;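 active = growth inhibition above about 50% at one test dose, limit read from the data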;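 note: growth measured after 20 h incubation at 37 °C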
* hit, by the source's call; · = no result shown.

SMILES	Ecoli tolC	HUVEC prolif 384	Jurkat viability	Fibroblast inh	H69AR growth 86K	E coli WT exp
Cc1cc(C)c2c(CN3CCN(Cc4ccc5c(c4)OCO5)CC3)cc(=O)oc2c1C	21	39	1	90	33*	1
CCCCCc1nc2ccccc2c(=O)n1NC(=O)c1c(O)c2cccc3c2n(c1=O)CCC3	·	102	·	92	27*	·
N=c1n(CCO)c2ccccc2n1CCOc1ccc(Cl)cc1Cl	5	2.1*	9	58	20*	26
COCCCN(C(C)=O)c1nc(-c2ccc(OC)cc2)cs1	5	63	57*	72	15*	2
CCNC(=S)NNC(=O)Nc1ccccc1	·	103	·	99	96	8
O=C(Nc1ccccc1)c1ccc(-c2ccc(Br)cc2)o1	·	73	·	106	69	·
CCN(CC)c1ccc(-c2nn3c(-c4ccccc4OC)nnc3s2)cc1	40	12*	99*	38*	12*	-11
COc1cc(C)ccc1OCCOc1ccccc1Cl	·	·	·	·	·	3
CC(=O)c1ccc(N2CCN(C(=O)c3ccc(NC(=O)C4CCCO4)cc3)CC2)cc1 (stereo not drawn)	4	96	·	103	96	2
COc1cc(C(=O)OCC(=O)c2cc(C)n(C)c2C)cc(OC)c1OC	9	64	42*	67	24*	-4
Clc1ccc(Cl)c(-c2nn3c(COc4ccccc4)nnc3s2)c1	96*	94	-3	106	91	-1
c1cncc(-c2nnc(-c3cccnc3)nn2)c1	-23	3.9*	7	59	3.7*	6
CCOc1cc(C#N)c(NC(=O)c2cccnc2)cc1OCC	-22	·	72*	·	·	-3
COc1ccc(OC)c(C(=O)c2ccc(C(=O)N3CCCCC3)cc2)c1	-3	91	7	94	91	2
Clc1ccc(OCc2nnc(-c3ccccc3Br)o2)c(Cl)c1	10	61	-3	94	87	-7
COc1ccc(-c2oc3ncnc(NCCN4CCOCC4)c3c2-c2ccc(OC)cc2)cc1	49	71	-4	77	18*	0
N#Cc1c(N)n(C2CCCCC2)c2nc3ccccc3nc12	15	69	5	69	35*	-7
C=CCNc1nc2c(c(=O)n(C)c(=O)n2C)n1CCCCCC	22	·	82*	·	·	-21
Cc1ccc(NS(=O)(=O)c2ccc3c(c2)c(=O)n(C)c(=O)n3C)cc1F	-6	60	·	83	85	7
CC(C(=O)NC(=O)NC1CCCCC1)N1CCN(C(c2ccccc2)c2ccccc2)CC1 (stereo not drawn)	·	·	·	·	·	-1
COc1ccc(-n2nnnc2SCC(=O)Nc2ccc3c(c2)OCCO3)cc1OC	4	91	9	99	21*	-4
Fc1cc(Br)ccc1Nc1nc2ccccc2n2nnnc12	19	33	4	73	25*	-3
OCc1ccccc1N=c1ssnc1Cl	12	96	4	97	60	4
Cc1cc(C(=O)Nc2sc3c(c2C#N)CCC3)no1	11	68	45*	99	22*	-4
CCOC(=O)/C=C1\NC(=O)C(C)S1 (stereo not drawn)	·	115	·	101	104	5
SMILES	Ecoli tolC	HUVEC prolif 384	Jurkat viability	Fibroblast inh	H69AR growth 86K	E coli WT exp
Cc1cc(C)nc(SCC(=O)c2ccc3c(c2)OCCO3)n1	·	·	·	·	·	-3
O=C(C#Cc1ccccc1)c1ccc([N+](=O)[O-])cc1	·	47	·	20*	1.1*	2
Cc1ccccc1S(=O)(=O)Cc1ccc(C(=O)N2CCN(c3ccc(F)cc3)CC2)o1	24	92	5	93	34*	-5
Cn1c(=O)c2c(nc(CN3CCN(c4ccccc4)CC3)n2Cc2ccccc2Cl)n(C)c1=O	-7	75	-4	84	24*	-14
COc1ccc(NC(=O)CSc2nc3ccccc3c(=O)n2CCCN2CCCCC2)c(OC)c1	·	78	·	83	66	1
COc1ccccc1NC(=O)Cc1nn(C)c(=O)c2ccccc12	7	86	58*	105	89	-1
CCCCNC(=O)c1ccc2c(c1)ncn2C1CCCC1	·	92	·	108	33*	4
O=C(CN1CCN(c2cccc(C(F)(F)F)c2)CC1)Nc1cccc(C(F)(F)F)c1	·	94	·	103	96	-3
COc1ccc(OC)c(S(=O)(=O)Nc2ccc(O)c3ccccc23)c1	9	2.3*	25	55	1.9*	·
Cc1nn2c([nH]c(=O)c3ccccc32)c1C=O	·	83	·	99	88	5
O=C(COc1nnnc2ccccc12)N1CCCc2ccccc21	3	91	2	103	86	1
Cc1ccc(S(=O)(=O)Nc2cc(C(=O)Nc3cc(C)cc(C)c3)ccc2Cl)cc1	·	·	·	·	·	-3
Cc1ccc(C)c2c3c([nH]c12)-c1nonc1CC3	·	98	·	103	86	2
Brc1ccc2[nH]c3c(N4CCc5ccccc5C4)ncnc3c2c1	·	55	·	78	6.3*	-19
COc1cc2c(cc1O)CCN(C(=O)c1ccco1)C2C (stereo not drawn)	·	83	·	92	97	2
CCCn1c(SCc2ccon2)nc2ccccc2c1=O	·	104	·	105	68	-3
Oc1ccc(-c2[nH]ncc2-c2cccc3cccnc23)c(O)c1	-4	101	23	89	91	13
COc1ccc(-c2nnn(CC(=O)NC3CCCc4ccccc43)n2)cc1OC (stereo not drawn)	16	100	·	66	25*	·
COc1cccc(C2=NOC(C(=O)NCc3ccccc3)C2)c1 (stereo not drawn)	4	63	3	97	26*	11
CCOc1ccc(S(=O)(=O)Nc2cc(OC)ccc2OC)cc1	23	50	96*	100	23*	-1
CCCn1c(CNc2ccc(Br)cc2)nc2ccccc21	100*	98	16	88	97	-3
Cc1ccc(CN2CN(S(=O)(=O)c3cccs3)c3nc4ccccc4nc32)cc1	·	·	·	·	·	-4
Cc1nc2ccccn2c(=O)c1CCN1CCC(C(=O)c2ccc(F)cc2)CC1	13	88	·	90	89	·
Cc1cc(C)nc(Nc2n[nH]c(-c3cccc4ccccc34)n2)n1	·	98	·	101	67	-9
O=C(c1ccco1)N(CC1CCCO1)c1nc(-c2ccccc2)cs1 (stereo not drawn)	44	90	14	89	44	-11
COc1ccc(CCNC(=O)c2ccncc2)cc1OC	1	100	4	100	95	-11
Cc1cc(NC(=O)CSc2nc3cc4c(cc3c(=O)n2CCc2ccccc2)OCO4)no1	-6	16*	·	68	10*	-1
COc1cc(CNC2CCCC2)cc(Cl)c1OCc1ccccc1F	·	·	·	·	·	20
COc1ccc(C2SCC(=O)N2CCCN(C)C)cc1 (stereo not drawn)	·	91	·	98	82	4
N#CC1=C(N)Oc2n[nH]c(-c3ccc(F)cc3)c2C1c1ccncc1 (stereo not drawn)	-14	112	7	99	100	1
